In ChEMBL document CHEMBL3751731, “Ferulic acid-carbazole hybrid compounds: Combination of cholinesterase inhibition, antioxidant and neuroprotection as multifunctional anti-Alzheimer agents” (Bioorg Med Chem, 2016):
Active and inactive are the calls of the source. No cut-off for these calls is given here.

What was measured:
Acetylcholinesterase [1] = biological target: Acetylcholinesterase (Electrophorus electricus, UniProt O42275); assay: Inhibition of electric eel AChE using ATC as substrate preincubated for 5 mins followed by substrate addition measured after 2 mins by Ellman's assay
Cholinesterase [2] = biological target: Cholinesterase (Equus caballus, UniProt P81908); assay: Inhibition of equine BChE using BTC as substrate preincubated for 5 mins followed by substrate addition measured after 2 mins by Ellman's assay
[3] = Antioxidant activity assessed as DPPH radical scavenging activity at 100 uM after 4 hrs by UV spectrophotometric analysis; type: physicochemical
In short: (§1)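 DPPH radical at 0.1 mM in ethanol. Test compounds were in ethanol at 1–100 µM (1, 2, 10, 50, 100). Mixture lines used an equimolar (1:1) blend with ferulic acid. Absorbance was read at 517 nm before addition (Abs0) and after 4 h once stable (Abst). Scavenging % = (1 − Abst/Abs0) × 100.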

[4] = Antioxidant activity assessed as DPPH radical scavenging activity at 50 uM after 4 hrs by UV spectrophotometric analysis; type: physicochemical; in short: as §1
[5] = Antioxidant activity assessed as DPPH radical scavenging activity at 10 uM after 4 hrs by UV spectrophotometric analysis; type: physicochemical; in short: as §1
[6] = Antioxidant activity assessed as DPPH radical scavenging activity at 2 uM after 4 hrs by UV spectrophotometric analysis; type: physicochemical; in short: as §1
[7] = Antioxidant activity assessed as DPPH radical scavenging activity at 1 uM after 4 hrs by UV spectrophotometric analysis; type: physicochemical; in short: as §1
[8] = Antioxidant activity assessed as galvinoxyl radical scavenging activity at 100 uM after 19 hrs by UV spectrophotometric analysis; type: physicochemical
In short: (§2)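 Galvinoxyl radical at 2 µM in ethanol, with compounds in ethanol at 1, 2, 10, 50 or 100 µM. Mixture lines used an equimolar (1:1) blend with ferulic acid. A428 was recorded before addition and after 19 h once stable. Percent radical scavenged = (1 − Abst/Abs0) × 100.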

[9] = Antioxidant activity assessed as galvinoxyl radical scavenging activity at 50 uM after 19 hrs by UV spectrophotometric analysis; type: physicochemical; in short: as §2
[10] = Antioxidant activity assessed as galvinoxyl radical scavenging activity at 10 uM after 19 hrs by UV spectrophotometric analysis; type: physicochemical; in short: as §2
[11] = Antioxidant activity assessed as galvinoxyl radical scavenging activity at 2 uM after 19 hrs by UV spectrophotometric analysis; type: physicochemical; in short: as §2
[12] = Antioxidant activity assessed as galvinoxyl radical scavenging activity at 1 uM after 19 hrs by UV spectrophotometric analysis; type: physicochemical; in short: as §2
Acetylcholinesterase [13] = biological target: Acetylcholinesterase (Homo sapiens, UniProt P22303); assay: Inhibition of human AChE using ATC as substrate preincubated for 5 mins followed by substrate addition measured after 2 mins by Ellman's assay
In short: (§3)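 Ellman's method with DTNB chromogen, acetylthiocholine (AChE) or butyrylthiocholine (BChE) iodide substrate, in potassium phosphate buffer pH 8.0 (KOH-adjusted). Compounds were diluted from ethanol stocks, with a top final concentration of 10^-4 M. At least five concentrations (normally 10^-4–10^-9 M) were run, each in triplicate, read at 412 nm at 25 °C. IC50 values are from inhibition curves, as means of at least three determinations.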

Cholinesterase [14] = biological target: Cholinesterase (Homo sapiens, UniProt P06276); assay: Inhibition of human BChE using BTC as substrate preincubated for 5 mins followed by substrate addition measured after 2 mins by Ellman's assay; in short: as §3
[15] = Antioxidant activity assessed as DPPH radical scavenging activity at 100 uM after 4 hrs by UV spectrophotometric analysis in presence of ferulic acid; type: physicochemical; in short: as §1
[16] = Antioxidant activity assessed as DPPH radical scavenging activity at 50 uM after 4 hrs by UV spectrophotometric analysis in presence of ferulic acid; type: physicochemical; in short: as §1
[17] = Antioxidant activity assessed as DPPH radical scavenging activity at 10 uM after 4 hrs by UV spectrophotometric analysis in presence of ferulic acid; type: physicochemical; in short: as §1
[18] = Antioxidant activity assessed as DPPH radical scavenging activity at 2 uM after 4 hrs by UV spectrophotometric analysis in presence of ferulic acid; type: physicochemical; in short: as §1
[19] = Antioxidant activity assessed as DPPH radical scavenging activity at 1 uM after 4 hrs by UV spectrophotometric analysis in presence of ferulic acid; type: physicochemical; in short: as §1
[20] = Antioxidant activity assessed as galvinoxyl radical scavenging activity at 100 uM after 19 hrs in presence of ferulic acid by UV spectrophotometric analysis; type: physicochemical; in short: as §2
[21] = Antioxidant activity assessed as galvinoxyl radical scavenging activity at 50 uM after 19 hrs in presence of ferulic acid by UV spectrophotometric analysis; type: physicochemical; in short: as §2
[22] = Antioxidant activity assessed as galvinoxyl radical scavenging activity at 10 uM after 19 hrs in presence of ferulic acid by UV spectrophotometric analysis; type: physicochemical; in short: as §2
[23] = Antioxidant activity assessed as galvinoxyl radical scavenging activity at 2 uM after 19 hrs in presence of ferulic acid by UV spectrophotometric analysis; type: physicochemical; in short: as §2
[24] = Antioxidant activity assessed as galvinoxyl radical scavenging activity at 1 uM after 19 hrs in presence of ferulic acid by UV spectrophotometric analysis; type: physicochemical; in short: as §2
PC-12 [25] = assay: Neuroprotective effect in rat PC12 cells assessed as alleviation of H2O2-induced toxicity at 1:1 compound to ferulic acid molar ratio after 24 hrs by MTT assay; type: functional, cell-based
In short: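 PC12 cells (F-12, 10% FBS, 37 °C, 5% CO₂; 2000 cells/well, 24 h pre-culture) were co-treated with compound (0.1, 1, 10, 50; DMSO <0.5%) and H₂O₂ for 24 h. The mixture line used a 1:1 molar blend with ferulic acid. MTT for 4 h, formazan dissolved in DMSO, A540, blank-subtracted. Viability is % of control; three independent trials, mean ± SEM.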

PC-12 [26] = assay: Neuroprotective effect in rat PC12 cells assessed as alleviation of amyloid beta 42-induced toxicity at 1:1 compound to ferulic acid molar ratio after 24 hrs by MTT assay; type: functional, cell-based
In short: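 Aβ42 was dissolved in hexafluoroisopropanol, dried to a film, taken up in F-12 and held at 4 °C for 24 h. PC12 cells (2000/well, 24 h pre-culture) were co-treated with this Aβ42 and compound (0.1–50; DMSO <0.5%) for 24 h. The mixture line used a 1:1 blend with ferulic acid. MTT for 4 h, A540; % of control, three independent trials, mean ± SEM.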

Chain of Acetylcholinesterase (Electrophorus electricus, UniProt O42275) (O42275 whole entry): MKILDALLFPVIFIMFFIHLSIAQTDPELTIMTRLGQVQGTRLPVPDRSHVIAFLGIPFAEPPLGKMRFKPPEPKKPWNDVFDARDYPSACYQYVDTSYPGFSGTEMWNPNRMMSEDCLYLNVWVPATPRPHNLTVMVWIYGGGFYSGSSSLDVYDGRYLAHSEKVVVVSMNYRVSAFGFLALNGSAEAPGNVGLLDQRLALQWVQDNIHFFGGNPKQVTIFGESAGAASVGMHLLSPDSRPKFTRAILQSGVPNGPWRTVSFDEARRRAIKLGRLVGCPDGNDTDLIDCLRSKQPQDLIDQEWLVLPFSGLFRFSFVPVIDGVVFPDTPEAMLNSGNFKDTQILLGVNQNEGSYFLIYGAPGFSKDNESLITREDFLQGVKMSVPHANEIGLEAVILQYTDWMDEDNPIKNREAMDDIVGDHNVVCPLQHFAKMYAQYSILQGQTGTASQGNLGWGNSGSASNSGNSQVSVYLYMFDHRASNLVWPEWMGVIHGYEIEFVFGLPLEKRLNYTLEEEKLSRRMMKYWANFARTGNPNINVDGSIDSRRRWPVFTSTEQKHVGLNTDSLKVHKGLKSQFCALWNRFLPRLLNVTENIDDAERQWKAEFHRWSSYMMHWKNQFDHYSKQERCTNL
Chain of Cholinesterase (Equus caballus, UniProt P81908) (P81908 whole entry): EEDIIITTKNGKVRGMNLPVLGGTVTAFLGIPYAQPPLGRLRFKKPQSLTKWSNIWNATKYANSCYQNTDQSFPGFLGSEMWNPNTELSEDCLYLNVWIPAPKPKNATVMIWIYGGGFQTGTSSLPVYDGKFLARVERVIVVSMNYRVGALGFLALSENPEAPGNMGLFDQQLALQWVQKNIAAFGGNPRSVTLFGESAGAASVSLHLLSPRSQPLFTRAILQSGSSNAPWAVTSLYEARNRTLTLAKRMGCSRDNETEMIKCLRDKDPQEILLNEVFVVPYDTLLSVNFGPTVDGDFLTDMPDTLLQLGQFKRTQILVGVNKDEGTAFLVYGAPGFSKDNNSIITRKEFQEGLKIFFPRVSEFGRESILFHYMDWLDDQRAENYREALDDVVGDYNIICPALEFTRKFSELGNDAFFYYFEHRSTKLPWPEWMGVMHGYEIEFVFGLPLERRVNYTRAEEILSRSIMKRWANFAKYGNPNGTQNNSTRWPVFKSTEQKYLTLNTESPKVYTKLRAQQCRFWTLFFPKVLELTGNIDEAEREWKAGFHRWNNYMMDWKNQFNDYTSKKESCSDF
Chain of Acetylcholinesterase (Homo sapiens, UniProt P22303) (P22303 whole entry): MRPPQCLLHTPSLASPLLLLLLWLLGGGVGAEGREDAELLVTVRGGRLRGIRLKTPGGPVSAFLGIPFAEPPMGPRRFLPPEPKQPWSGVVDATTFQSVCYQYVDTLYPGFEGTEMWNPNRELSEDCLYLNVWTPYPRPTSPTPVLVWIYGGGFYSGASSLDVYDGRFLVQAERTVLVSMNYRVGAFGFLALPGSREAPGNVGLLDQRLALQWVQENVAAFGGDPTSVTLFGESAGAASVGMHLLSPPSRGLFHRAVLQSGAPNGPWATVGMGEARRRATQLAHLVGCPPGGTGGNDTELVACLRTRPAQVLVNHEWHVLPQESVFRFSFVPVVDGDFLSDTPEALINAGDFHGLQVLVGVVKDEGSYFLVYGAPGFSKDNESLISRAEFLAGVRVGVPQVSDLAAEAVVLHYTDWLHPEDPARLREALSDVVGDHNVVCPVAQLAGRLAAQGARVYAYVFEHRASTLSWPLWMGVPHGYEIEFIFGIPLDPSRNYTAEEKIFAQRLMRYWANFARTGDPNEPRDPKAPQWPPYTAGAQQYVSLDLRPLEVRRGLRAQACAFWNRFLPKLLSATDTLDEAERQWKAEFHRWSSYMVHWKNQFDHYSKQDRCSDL
Chain of Cholinesterase (Homo sapiens, UniProt P06276) (P06276 whole entry): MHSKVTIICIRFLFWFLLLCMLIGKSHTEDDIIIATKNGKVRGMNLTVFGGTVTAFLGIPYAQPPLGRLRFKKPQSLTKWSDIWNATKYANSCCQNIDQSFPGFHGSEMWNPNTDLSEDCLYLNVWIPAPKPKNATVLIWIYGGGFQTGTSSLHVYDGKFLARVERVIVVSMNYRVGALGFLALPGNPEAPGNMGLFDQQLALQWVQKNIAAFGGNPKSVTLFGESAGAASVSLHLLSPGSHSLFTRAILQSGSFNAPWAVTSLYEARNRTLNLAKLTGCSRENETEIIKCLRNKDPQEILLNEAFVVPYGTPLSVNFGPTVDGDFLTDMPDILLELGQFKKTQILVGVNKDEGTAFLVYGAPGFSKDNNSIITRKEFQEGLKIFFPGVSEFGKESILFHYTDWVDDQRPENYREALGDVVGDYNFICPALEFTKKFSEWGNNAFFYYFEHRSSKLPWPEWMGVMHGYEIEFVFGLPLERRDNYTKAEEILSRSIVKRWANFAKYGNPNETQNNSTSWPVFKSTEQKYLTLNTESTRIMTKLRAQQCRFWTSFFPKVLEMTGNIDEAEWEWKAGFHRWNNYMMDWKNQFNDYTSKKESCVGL

Structure (SMILES) | IC50 (Acetylcholinesterase [1]) | IC50 (Cholinesterase [2]) | Activity [3] | Activity [4] | Activity [5] | Activity [6] | Activity [7] | Activity [8] | Activity [9] | Activity [10] | Activity [11] | Activity [12] | other results
COc1cc(/C=C/C(=O)N(Cc2cccc3[nH]c4ccccc4c23)C2CCCC2)ccc1O | > 100 µM | 31.6 µM | 90.3% | 85.7% | 66.6% | 54.5% | 25.9% | 90.3% | 85.7% | 66.6% | 54.5% | 25.9% | 
COc1cc(/C=C/C(=O)N(Cc2cccc3[nH]c4ccccc4c23)C(C)C)ccc1O | 11.1 µM | 12.7 µM | 90.9% | 84.5% | 68.9% | 56.2% | 44.1% | 90.8% | 87.5% | 68% | 55.2% | 24.1% | IC50 (Acetylcholinesterase [13]): 22 µM; IC50 (Cholinesterase [14]): 9 µM
CCN(Cc1cccc2[nH]c3ccccc3c12)C(=O)/C=C/c1ccc(O)c(OC)c1 | 18 µM | 13.8 µM | 86.3% | 82.8% | 55% | 40.1% | 24.7% | 86.3% | 82.8% | 55% | 40.1% | 24.7% | 
COc1ccc2c(c1)[nH]c1cccc(CN(C(=O)/C=C/c3ccc(O)c(OC)c3)C(C)C)c12 | 58.2 µM | 13.9 µM | 98% | 72.9% | 68.2% | 55% | 45.1% | 87.2% | 51.7% | 23.4% | 8% | 1.1% | 
CCNCc1cccc2[nH]c3cc(Cl)ccc3c12 | 2.1 µM | 1.9 µM |  |  |  |  |  |  |  |  |  |  | IC50 (Acetylcholinesterase [13]): 5.1 µM; IC50 (Cholinesterase [14]): 7.9 µM; Activity [15]: 93.2%; Activity [16]: 71.4%; Activity [17]: 60.1%; Activity [18]: 44.7%; Activity [19]: 31.6%; Activity [20]: 83.2%; Activity [21]: 51.4%; Activity [22]: 30.1%; Activity [23]: 14.7%; Activity [24]: 11%; Activity (PC-12 [25]): Active; Activity (PC-12 [26]): inactive
CCN(Cc1cccc2[nH]c3cc(OC)ccc3c12)C(=O)/C=C/c1ccc(O)c(OC)c1 | 61.6 µM | 19.8 µM | 94.9% | 86.4% | 71.3% | 59.2% | 33.1% | 91.9% | 78.2% | 40.3% | 29.2% | 11.1% | 
COc1ccc2c(c1)[nH]c1cccc(CN(C(=O)/C=C/c3ccc(O)c(OC)c3)C3CCCCC3)c12 | > 100 µM | 20.5 µM | 88.6% | 82% | 50.9% | 47.9% | 38.6% | 88.6% | 72% | 50.9% | 40.9% | 25.6% | 
COc1ccc2c(c1)[nH]c1cccc(CN(Cc3ccccc3)C(=O)/C=C/c3ccc(O)c(OC)c3)c12 | > 100 µM |  |  |  |  |  |  |  |  |  |  |  | 
COc1cc(/C=C/C(=O)O)ccc1O [FERULATE] |  |  | 92.2% | 72% | 63.1% | 44.4% | 30.3% | 79% | 52.2% | 33.7% | 15.8% | 6.6% | 
CC(C)NCc1cccc2[nH]c3ccccc3c12 | 21.6 µM | 8.9 µM |  |  |  |  |  |  |  |  |  |  | IC50 (Acetylcholinesterase [13]): 18 µM; IC50 (Cholinesterase [14]): 8.1 µM
COc1cc(/C=C/C(=O)N(Cc2cccc3[nH]c4ccccc4c23)C2CCCCC2)ccc1O | > 100 µM | 22 µM | 89.2% | 72% | 63.1% | 52.4% | 30.3% | 87.2% | 42% | 23.1% | 12.4% | 3.3% | 
COc1ccc2c(c1)[nH]c1cccc(CN(C(=O)/C=C/c3ccc(O)c(OC)c3)C3CCCC3)c12 | 88.2 µM | 25.9 µM | 90.4% | 86.8% | 67.4% | 54% | 34.8% | 87.4% | 66.8% | 37.4% | 24% | 14.8% | 
COc1cc(/C=C/C(=O)N(Cc2ccccc2)Cc2cccc3[nH]c4ccccc4c23)ccc1O | > 100 µM |  |  |  |  |  |  |  |  |  |  |  | 
